According to the M2OR odorant receptor database:

How the values were obtained:
Conditions in all cases: stereoisomer not certain
[1] = target: T1, OR10G2 (Homo sapiens) (UniProt Q8NGC3)
T1 sequence (whole entry): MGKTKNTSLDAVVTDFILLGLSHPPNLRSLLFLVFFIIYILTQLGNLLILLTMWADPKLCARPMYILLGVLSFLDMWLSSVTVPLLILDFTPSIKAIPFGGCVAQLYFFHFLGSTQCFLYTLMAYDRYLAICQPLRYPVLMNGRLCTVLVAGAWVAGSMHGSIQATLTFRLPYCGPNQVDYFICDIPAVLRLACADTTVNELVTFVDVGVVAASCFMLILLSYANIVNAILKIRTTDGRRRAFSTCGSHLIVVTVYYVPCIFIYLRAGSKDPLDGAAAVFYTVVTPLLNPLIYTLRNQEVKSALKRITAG
In short: (§1)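 Whether a receptor–molecule pair is responsive (active) rests on the original authors' judgment that its measured signal was statistically different from baseline. Pairs without that judgment are non-responsive (inactive). Sources used varied assay methods, commonly transient luciferase assays in mammalian cell lines.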

[2] = target: T2, OR10G3 (Homo sapiens) (UniProt Q8NGC4)
T2 sequence (whole entry): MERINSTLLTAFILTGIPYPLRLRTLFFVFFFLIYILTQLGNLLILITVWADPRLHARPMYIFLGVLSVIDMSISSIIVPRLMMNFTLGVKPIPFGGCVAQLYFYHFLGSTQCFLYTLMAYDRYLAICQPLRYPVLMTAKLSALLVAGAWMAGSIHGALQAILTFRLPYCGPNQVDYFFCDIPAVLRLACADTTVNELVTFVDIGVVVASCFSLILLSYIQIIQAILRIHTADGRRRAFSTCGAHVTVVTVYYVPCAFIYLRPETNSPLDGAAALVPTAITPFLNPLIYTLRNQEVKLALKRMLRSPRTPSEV
In short: as §1

[3] = target: T3, OR10G4 (Homo sapiens) (UniProt Q8NGN3)
T3 sequence (whole entry): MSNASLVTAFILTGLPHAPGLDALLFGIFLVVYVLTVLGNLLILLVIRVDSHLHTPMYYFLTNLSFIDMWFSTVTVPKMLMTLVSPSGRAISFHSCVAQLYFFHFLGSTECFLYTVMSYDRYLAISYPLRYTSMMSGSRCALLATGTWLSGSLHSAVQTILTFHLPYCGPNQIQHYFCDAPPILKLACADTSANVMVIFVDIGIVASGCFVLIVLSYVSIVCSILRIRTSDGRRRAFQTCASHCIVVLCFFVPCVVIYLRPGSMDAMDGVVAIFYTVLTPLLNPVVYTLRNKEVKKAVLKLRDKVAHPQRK
In short: as §1

[4] = target: T4, OR10G6 (Homo sapiens) (UniProt Q8NH81)
T4 sequence (whole entry): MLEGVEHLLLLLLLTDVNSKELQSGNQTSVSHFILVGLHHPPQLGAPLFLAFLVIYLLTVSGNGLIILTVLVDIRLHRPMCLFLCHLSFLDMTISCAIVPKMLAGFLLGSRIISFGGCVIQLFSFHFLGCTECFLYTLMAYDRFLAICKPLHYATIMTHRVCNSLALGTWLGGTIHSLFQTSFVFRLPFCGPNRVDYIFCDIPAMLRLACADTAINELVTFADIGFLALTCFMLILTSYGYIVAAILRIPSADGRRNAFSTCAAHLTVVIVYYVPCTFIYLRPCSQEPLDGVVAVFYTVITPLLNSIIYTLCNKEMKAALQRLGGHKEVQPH
In short: as §1

[5] = target: T5, OR10G7 (Homo sapiens) (UniProt Q8NGN6)
T5 sequence (whole entry): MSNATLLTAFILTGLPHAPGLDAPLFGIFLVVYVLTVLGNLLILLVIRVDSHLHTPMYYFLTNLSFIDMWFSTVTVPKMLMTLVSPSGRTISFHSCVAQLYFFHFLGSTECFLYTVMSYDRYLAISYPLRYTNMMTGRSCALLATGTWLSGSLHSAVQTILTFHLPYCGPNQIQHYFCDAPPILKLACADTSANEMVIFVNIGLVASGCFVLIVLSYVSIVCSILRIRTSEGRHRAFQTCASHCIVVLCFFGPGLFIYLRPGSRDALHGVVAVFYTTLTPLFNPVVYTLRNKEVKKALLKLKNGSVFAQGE
In short: as §1

[6] = target: T6, OR10G8 (Homo sapiens) (UniProt Q8NGN5)
T6 sequence (whole entry): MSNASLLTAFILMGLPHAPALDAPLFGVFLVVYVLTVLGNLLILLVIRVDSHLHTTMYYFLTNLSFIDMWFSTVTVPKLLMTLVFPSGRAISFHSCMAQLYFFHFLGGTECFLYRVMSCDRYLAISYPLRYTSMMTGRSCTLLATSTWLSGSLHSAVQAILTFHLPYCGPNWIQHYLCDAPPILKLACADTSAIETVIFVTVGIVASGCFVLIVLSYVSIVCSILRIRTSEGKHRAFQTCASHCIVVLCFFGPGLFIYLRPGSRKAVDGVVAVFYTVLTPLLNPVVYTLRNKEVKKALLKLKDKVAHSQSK
In short: as §1

[7] = target: T7, OR10G9 (Homo sapiens) (UniProt Q8NGN4)
T7 sequence (whole entry): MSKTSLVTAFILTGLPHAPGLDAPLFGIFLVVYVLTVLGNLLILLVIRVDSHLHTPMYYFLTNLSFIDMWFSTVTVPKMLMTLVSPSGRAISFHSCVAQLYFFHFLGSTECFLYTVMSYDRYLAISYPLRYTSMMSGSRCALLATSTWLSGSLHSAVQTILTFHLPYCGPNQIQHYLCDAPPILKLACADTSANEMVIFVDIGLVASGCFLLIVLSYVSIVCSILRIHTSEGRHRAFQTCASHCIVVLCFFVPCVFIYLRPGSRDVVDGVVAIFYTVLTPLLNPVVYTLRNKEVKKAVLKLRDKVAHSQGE
In short: as §1

[8] = target: T8, OR10H1 (Homo sapiens) (UniProt Q9Y4A9)
T8 sequence (whole entry): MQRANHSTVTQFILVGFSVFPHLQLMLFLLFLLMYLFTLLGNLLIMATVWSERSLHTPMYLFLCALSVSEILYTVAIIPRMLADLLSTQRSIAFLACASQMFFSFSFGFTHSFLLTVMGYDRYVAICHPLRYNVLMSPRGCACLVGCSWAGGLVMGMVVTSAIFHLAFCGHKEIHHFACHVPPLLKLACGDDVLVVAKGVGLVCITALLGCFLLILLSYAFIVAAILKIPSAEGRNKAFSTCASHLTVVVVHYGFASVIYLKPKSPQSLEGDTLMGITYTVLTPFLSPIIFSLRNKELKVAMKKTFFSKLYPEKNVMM
In short: as §1

[9] = target: T9, OR10H2 (Homo sapiens) (UniProt O60403)
T9 sequence (whole entry): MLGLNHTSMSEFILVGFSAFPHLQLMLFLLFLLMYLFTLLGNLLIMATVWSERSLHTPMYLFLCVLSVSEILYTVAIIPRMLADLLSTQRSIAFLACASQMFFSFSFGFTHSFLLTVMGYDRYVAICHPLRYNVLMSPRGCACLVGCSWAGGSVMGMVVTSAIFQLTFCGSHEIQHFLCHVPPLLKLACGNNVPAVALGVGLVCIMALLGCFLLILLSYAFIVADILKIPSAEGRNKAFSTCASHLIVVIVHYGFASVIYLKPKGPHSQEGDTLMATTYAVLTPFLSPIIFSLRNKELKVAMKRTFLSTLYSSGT
In short: as §1

[10] = target: T10, OR10H3 (Homo sapiens) (UniProt O60404)
T10 sequence (whole entry): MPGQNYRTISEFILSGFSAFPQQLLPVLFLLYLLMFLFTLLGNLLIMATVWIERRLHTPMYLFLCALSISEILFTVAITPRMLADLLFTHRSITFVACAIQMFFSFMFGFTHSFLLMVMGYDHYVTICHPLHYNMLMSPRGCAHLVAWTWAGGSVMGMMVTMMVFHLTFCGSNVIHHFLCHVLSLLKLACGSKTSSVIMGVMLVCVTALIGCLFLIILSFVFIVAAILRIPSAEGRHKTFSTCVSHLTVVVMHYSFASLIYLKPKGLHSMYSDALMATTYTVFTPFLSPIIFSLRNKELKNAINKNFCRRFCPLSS
In short: as §1

[11] = target: T11, OR10H4 (Homo sapiens) (UniProt Q8NGA5)
T11 sequence (whole entry): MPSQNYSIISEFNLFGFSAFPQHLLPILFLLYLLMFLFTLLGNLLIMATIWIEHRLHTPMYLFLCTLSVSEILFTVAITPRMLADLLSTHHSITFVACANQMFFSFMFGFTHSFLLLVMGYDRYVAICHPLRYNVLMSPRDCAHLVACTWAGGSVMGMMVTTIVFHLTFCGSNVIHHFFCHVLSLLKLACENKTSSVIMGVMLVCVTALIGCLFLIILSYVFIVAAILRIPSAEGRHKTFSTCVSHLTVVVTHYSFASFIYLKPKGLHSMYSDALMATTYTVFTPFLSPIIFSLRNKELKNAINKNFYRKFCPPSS
In short: as §1

[12] = target: T12, OR10H5 (Homo sapiens) (UniProt Q8NGA6)
T12 sequence (whole entry): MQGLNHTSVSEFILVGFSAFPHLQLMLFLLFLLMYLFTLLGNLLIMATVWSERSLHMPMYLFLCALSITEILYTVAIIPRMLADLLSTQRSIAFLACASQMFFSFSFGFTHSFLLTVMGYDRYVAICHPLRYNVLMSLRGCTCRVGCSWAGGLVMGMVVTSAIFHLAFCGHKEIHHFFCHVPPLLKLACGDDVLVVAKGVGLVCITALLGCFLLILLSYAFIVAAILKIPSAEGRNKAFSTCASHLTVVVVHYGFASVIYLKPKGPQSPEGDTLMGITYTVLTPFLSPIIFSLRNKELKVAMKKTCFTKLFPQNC
In short: as §1

[13] = target: T13, OR10J1 (Homo sapiens) (UniProt P30954)
T13 sequence (whole entry): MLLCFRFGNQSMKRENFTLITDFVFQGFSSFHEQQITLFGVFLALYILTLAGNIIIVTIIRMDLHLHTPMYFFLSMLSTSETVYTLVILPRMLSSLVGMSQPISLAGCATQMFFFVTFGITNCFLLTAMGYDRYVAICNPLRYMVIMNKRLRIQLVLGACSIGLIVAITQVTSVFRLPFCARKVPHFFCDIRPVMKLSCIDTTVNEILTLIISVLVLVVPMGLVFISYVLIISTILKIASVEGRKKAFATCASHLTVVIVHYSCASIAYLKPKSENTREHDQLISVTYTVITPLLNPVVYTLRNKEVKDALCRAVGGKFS
In short: as §1

[14] = target: T14, OR10J3 (Homo sapiens) (UniProt Q5JRS4)
T14 sequence (whole entry): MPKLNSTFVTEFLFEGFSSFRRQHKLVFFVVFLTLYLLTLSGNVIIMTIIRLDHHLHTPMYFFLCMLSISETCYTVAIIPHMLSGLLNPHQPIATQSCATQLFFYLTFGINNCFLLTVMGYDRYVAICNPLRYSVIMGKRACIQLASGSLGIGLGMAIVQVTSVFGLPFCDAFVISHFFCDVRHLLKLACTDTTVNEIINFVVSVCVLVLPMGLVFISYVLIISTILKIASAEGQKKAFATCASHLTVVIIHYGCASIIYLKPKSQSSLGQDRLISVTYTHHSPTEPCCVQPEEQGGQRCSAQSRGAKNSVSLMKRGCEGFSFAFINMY
In short: as §1

[15] = target: T15, OR10J5 (Homo sapiens) (UniProt Q8NHC4)
T15 sequence (whole entry): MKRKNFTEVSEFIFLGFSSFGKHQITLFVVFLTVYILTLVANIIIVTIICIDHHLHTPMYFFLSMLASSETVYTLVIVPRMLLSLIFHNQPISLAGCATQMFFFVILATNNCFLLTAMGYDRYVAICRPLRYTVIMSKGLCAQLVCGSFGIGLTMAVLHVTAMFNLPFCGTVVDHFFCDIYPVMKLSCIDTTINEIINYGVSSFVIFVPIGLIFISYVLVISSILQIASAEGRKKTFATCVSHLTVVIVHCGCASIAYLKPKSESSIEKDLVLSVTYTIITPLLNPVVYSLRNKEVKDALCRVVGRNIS
In short: as §1

[16] = target: T16, OR10K1 (Homo sapiens) (UniProt Q8NGX5)
T16 sequence (whole entry): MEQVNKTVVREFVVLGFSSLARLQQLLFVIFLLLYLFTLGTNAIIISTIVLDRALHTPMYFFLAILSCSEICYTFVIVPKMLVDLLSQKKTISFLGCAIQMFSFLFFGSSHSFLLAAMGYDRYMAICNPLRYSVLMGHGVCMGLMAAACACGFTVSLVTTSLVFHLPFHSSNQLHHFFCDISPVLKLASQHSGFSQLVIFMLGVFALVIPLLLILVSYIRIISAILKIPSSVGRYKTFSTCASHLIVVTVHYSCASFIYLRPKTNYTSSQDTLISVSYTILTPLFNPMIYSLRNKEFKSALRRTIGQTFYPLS
In short: as §1

[17] = target: T17, OR10K2 (Homo sapiens) (UniProt Q6IF99)
T17 sequence (whole entry): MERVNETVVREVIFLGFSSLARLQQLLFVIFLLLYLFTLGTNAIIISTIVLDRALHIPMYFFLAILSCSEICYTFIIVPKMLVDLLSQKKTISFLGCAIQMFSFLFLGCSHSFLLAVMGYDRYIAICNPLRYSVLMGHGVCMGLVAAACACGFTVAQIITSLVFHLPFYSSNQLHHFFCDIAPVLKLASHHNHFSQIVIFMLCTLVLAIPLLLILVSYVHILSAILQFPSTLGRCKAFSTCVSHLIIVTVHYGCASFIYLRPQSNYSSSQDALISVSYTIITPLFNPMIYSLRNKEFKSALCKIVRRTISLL
In short: as §1

[18] = target: T18, OR10P1 (Homo sapiens) (UniProt Q8NGE3)
T18 sequence (whole entry): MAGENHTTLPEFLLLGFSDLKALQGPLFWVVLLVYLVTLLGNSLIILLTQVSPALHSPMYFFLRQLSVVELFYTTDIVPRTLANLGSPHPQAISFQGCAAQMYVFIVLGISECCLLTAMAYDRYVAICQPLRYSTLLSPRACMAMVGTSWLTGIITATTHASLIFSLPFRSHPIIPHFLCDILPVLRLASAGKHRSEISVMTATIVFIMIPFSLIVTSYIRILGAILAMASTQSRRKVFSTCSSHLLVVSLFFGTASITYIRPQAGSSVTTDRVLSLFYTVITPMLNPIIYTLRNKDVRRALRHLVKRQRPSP
In short: as §1

[19] = target: T19, OR10Q1 (Homo sapiens) (UniProt Q8NGQ4)
T19 sequence (whole entry): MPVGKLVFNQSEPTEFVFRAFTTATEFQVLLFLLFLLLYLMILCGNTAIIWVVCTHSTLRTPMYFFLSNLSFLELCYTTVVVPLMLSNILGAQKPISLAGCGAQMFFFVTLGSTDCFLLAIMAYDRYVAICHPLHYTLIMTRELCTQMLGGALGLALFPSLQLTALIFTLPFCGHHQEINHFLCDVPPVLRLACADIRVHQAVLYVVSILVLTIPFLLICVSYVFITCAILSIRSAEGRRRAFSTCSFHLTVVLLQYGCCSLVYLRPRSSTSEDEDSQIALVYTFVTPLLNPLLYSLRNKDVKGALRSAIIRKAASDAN
In short: as §1

Measured: odorant receptor agonist call

CCCCCC(S)C(C)CO (centres undefined)
inactive: all assays above
